Screening results (PubChem)
Runt-SMMHC FRET: inhibitors of RUNX1 Runt–CBFb-SMMHC binding, primary screen, biochemical, FRET, Cerulean-Runt, Venus-CBFb-SMMHC, uHTS; Runt-related transcription factor 1 (Homo sapiens) + Core-binding factor subunit beta …; Cerulean-Runt/Venus-CBFb-SMMHC FRET ratio 530/480, 1 h; inhibition, % at 20 µM; 220,000 tested, 0.74% active; AID 1434, 2008;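 active means mean inhibition across duplicate retests at 20 µM reaching about 50%, limit read from the data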;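 further: 0% = DMSO wells and 100% = wells with excess untagged CBFb-SMMHC; inhibitors lower the FRET ratio by blocking Runt binding to CBFb-SMMHC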
HDAC3 inhib: HDAC3 deacetylase inhibitors, primary screen, biochemical, fluorescence, cell-free homogeneous; Histone deacetylase 3 (Homo sapiens), O15379; 320,000 tested, 0.15% active; inhibition, % at 8.3 µM; recombinant HDAC3, fluorogenic peptide/trypsin coupled; AID 2718, 2010; in the data active means inhibition above about 26%, passing the limit was not always enough; inconclusive means no clear call, values can overlap the other calls
RanGTP-Imp inh: inhibitors of RanGTP-importin-beta interaction, primary screen, biochemical, FRET, CFP-Ran, YFP-importin-beta, homogeneous; Ran GTPase (GTP-bound) - importin-beta complex; 300,000 tested, 1.1% active; AID 2216, 2009; cell-free CFP-Ran/YFP-importin-beta FRET ratio; inhibition, % (concentration not given with the values);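 active means more than half of the replicate wells show a fall in the fluorescence ratio signal beyond about 16%, limit read from the data, passing the limit was not always enough; inconclusive means exactly half of the replicate wells pass the set limit; inactive means fewer than half of replicates pass the limit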;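 further: 0% = DMSO wells and 100% = Ran loaded with GDP instead of GTP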
Runt-CBFb FRET: inhibitors of RUNX1 Runt–CBFb binding, primary screen, biochemical, FRET, Cerulean-Runt, Venus-CBFb, uHTS; Runt-related transcription factor 1 (Homo sapiens) + Core-binding factor subunit beta …; Cerulean-Runt/Venus-CBFb FRET ratio 530/480, 1 h; inhibition, % at 20 µM; 220,000 tested, 0.46% active;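 active means inhibition over about 50% at 20 µM in the single-dose screen, limit read from the data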;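 further: 0% = DMSO wells and 100% = excess unlabeled CBFb competitor control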
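Reagent – Venus-CBFb binding partner, 100 nM · Assay system – Cerulean-tagged RUNX1 Runt domain (FRET donor) fusion protein · Input – 100 nM per protein · Incubation – two 1 h room-temperature incubations shielded from light · Measured by – FRET fluorescence · Medium – Tris buffer pH 7.5 with salts and BSA · Benchmarks – unlabeled CBFb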
LANA-H2B inh: blockers of LANA interaction with H2A/H2B – biochemical, FP readout, HTS, primary screen. cell-free LANA-H2A/H2B peptide, fluorescence polarization. inhibition, % (test concentration not listed). 320,000 tested, 0.6% active. Protein LANA1 (Human herpesvirus 8 type P (isolate GK18)), Q9QR71; in the data active means inhibition mostly above about 10%, no sharp cut-off; inactive means mostly below about 6.7%
Target sequence (Q9QR71 whole entry, looked up): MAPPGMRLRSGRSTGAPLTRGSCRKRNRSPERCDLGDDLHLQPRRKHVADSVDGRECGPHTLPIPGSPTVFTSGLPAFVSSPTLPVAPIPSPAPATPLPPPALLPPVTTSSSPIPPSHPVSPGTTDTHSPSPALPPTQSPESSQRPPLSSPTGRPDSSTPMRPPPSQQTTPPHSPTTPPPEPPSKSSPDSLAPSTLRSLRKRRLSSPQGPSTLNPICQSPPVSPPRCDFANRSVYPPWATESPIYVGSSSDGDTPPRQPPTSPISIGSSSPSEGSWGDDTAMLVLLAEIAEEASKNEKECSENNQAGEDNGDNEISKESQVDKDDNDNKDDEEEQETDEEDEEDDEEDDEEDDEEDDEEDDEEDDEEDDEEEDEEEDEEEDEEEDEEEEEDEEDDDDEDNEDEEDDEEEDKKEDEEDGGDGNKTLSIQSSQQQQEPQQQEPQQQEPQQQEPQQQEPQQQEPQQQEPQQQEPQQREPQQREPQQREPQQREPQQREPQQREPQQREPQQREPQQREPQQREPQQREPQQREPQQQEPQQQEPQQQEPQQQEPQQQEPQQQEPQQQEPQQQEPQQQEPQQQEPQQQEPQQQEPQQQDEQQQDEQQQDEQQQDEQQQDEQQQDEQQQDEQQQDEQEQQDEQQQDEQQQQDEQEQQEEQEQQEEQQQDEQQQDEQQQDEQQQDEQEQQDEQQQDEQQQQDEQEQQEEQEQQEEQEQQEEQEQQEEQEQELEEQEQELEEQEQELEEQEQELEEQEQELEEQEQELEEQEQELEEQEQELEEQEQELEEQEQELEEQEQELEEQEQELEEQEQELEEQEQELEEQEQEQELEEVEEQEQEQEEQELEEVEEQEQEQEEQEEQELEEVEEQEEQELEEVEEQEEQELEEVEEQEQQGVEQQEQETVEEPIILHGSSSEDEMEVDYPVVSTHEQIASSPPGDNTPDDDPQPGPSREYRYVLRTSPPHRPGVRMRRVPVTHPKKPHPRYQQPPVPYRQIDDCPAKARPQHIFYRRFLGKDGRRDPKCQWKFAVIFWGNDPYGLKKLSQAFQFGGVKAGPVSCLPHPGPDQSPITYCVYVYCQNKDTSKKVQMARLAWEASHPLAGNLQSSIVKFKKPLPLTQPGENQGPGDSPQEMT
CaV13 FRET inh: Disruptors of the CACNA1D IQ motif to Ca2+-dependent inactivation inhibitor domain association, primary screening, Förster resonance energy transfer in intact living …; HEK cells, CFP/YFP FRET ICDI-IQ, plate reader, 10 min; percent FRET-ratio fall versus neutral wells; inhibition, % at 12.3 µM; 340,000 tested, 0.098% active; AID 743397;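 active means mean replicate inhibition of at least 30% and at least 1% of replicates passing that level; inconclusive means only one of the two criteria is met; inactive means neither criterion is met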;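 further: 0% = median of the neutral control wells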
Starred values were filed as active, the others as inactive; ? = inconclusive; nt = not tested or not shown; + = active, no number. Rows were chosen to be rich in hits. Some 1.9% of all compounds tested hit in one or more screens of this group.

SMILES	Runt-SMMHC FRET	HDAC3 inhib	RanGTP-Imp inh	Runt-CBFb FRET	LANA-H2B inh	CaV13 FRET inh
Cc1ccc(OCC(=O)NCCCNC(=O)COc2ccc(C)cc2)cc1	nt	nt	2	nt	nt	-6
COc1cccc(CNC(=O)CCn2c(=O)oc3ccccc32)c1	-1	-1	?	2	-1	-5
O=C(Nc1cc(S(=O)(=O)N2CCOCC2)ccc1N1CCOCC1)c1cc(=O)[nH]c2ccccc12	-2	0	1	1	1	-5
CC1CCCN(Cc2c(O)ccc3c4c(c(=O)oc23)CCCC4)C1 (stereo not given)	79*	-421	10	45	1	-3
Cn1[nH]c(-c2ccccc2)c(/C=N/O)c1=O	-2	-11	-1	2	29*	-4
O=C(/C=C/c1ccc([N+](=O)[O-])cc1)c1cccs1	1	2	-3	5	-1	-5
CC(C)(C)NC(=O)C(Cc1ccccc1)NS(=O)(=O)c1ccc2c(c1)CCC(=O)N2 (stereo not given)	0	-9	6	0	-2	-4
O=C(COC(=O)/C=C/c1cccc(Cl)c1)NC1CC1	nt	1	nt	nt	19*	-13
Cc1ccc(/C=N/NC(=O)c2cccs2)s1	5	6	1	1	0	-6
O=C(O)CCc1nn2c3ccccc3n(Cc3ccccc3)c2nc1=O	-2	-13	-1	-2	-1	-3
CCOC(=O)/C(C#N)=C1/C=C(C)c2ccccc2N1	91*	-19	4	44	0	-5
O=C(CSc1ncn[nH]1)Nc1cccc(S(=O)(=O)N2CCCCCC2)c1	3	-2	5	-2	2	-3
NNC(=O)c1cc2cc3ccccc3nc2s1	-2	14	1	0	-1	-20
Cc1ccccc1CC1(CO)CCCN(C(=O)CCCN2CCCCC2=O)C1 (stereo not given)	-8	3	4	1	83*	-3
COc1ccc(NC(=O)CN(C)C(C)C(=O)N2CCCCC2)cc1 (stereo not given)	-1	-6	-2	0	6	-9
COc1ccc(CC(NC(C)=O)C(=O)NC2CCN(C(=O)Nc3ccc(Cl)cc3)CC2)cc1OC (stereo not given)	0	-9	-1	1	2	-4
O=C(O)c1cc(-c2cccs2)nc2ccc(Br)cc12	nt	10	0	nt	2	-20
NC(=S)Cc1nc(-c2ccccc2)cs1	-4	1	30*	0	0	-4
CCc1ccc(OC2(C)CCN(Cc3ccc(SC)cc3)C2)cc1 (stereo not given)	nt	nt	nt	nt	nt	-7
CCn1cc(C(=O)NC2CCCCCC2)c2cc(OC)c(OC)cc2c1=O	1	3	-1	0	5	-5
Cc1nnc2n(c1=O)N=C(c1ccc(Cl)cc1)CS2	14	59*	-3	41	-4	-4
O=C(NC(=S)Nc1ccc2c(c1)OCCO2)c1ccccc1F	-1	1	-13	-1	13*	-19
Nc1ccc(S(=O)(=O)NCC(=O)OCCOc2ccccc2)cc1[N+](=O)[O-]	nt	-11	2	nt	-2	-3
COc1ccc(S(=O)(=O)N(CC(=O)Nc2cccnc2)c2ccccc2OC)cc1	3	4	-1	3	-2	-7
O=C(NCc1cccs1)c1cnc2ccccn2c1=O	-4	1	3	-3	9.8*	-4
SMILES	Runt-SMMHC FRET	HDAC3 inhib	RanGTP-Imp inh	Runt-CBFb FRET	LANA-H2B inh	CaV13 FRET inh
Cn1cnnc1SCc1ccc(C(=O)N/N=C(\CCC(=O)O)c2ccc(C(C)(C)C)cc2)cc1	4	-2	nt	0	+	-3
Cc1oc(-c2ccccc2F)nc1CS(=O)CC(=O)NC1CC1 (stereo not given)	nt	0	0	nt	4	-3
Cc1cc(NCc2ccco2)nc2cc(O)ccc12	76*	-38	30*	32	-3	-5
Cc1cc2c(c(=O)n1C)C(Cc1ccccc1)C(C#N)=C(N)O2 (stereo not given)	146*	-23	63*	123*	1	-3
CC(C)Oc1ccc(S(=O)(=O)N2CCOCC2)cc1NC(=O)CC1OC(=O)c2ccccc21 (stereo not given)	nt	-3	-1	nt	16*	-6
CC1(C(=O)NS(=O)(=O)c2ccc(F)cc2F)CCN1C(=O)CC1CC1 (stereo not given)	nt	nt	nt	nt	nt	-4
Cc1c(O)ccc2c3c(c(=O)oc12)CCCC3	90*	-77	nt	75*	-2	-5
CC1=C(C(=O)OC(C)C)C(c2cccs2)C(C(=O)OC(C)C)=C(C)N1	-1	29*	-2	-1	-4	-3
CC(=O)[C@@H]1[C@@H](C(=O)c2ccccc2)[C@]2(C(=O)Nc3ccccc32)[C@H]2C=Cc3cc(F)ccc3N12	5	4	1	9	-5	-6
COc1ccc(C(=O)CSc2cc(C)[nH]c(=O)n2)cc1	nt	61*	1	nt	-4	-2
CC(=O)Nc1ccc(C(=O)Nc2nnc(CCc3ccccc3)s2)cc1	nt	-41	-3	nt	-1	-4
Cc1cccc(NC(=S)N/N=C/c2ccc(Cl)c([N+](=O)[O-])c2)c1	-25	?	44*	0	5	-5
CCCN(Cc1nnc(-c2ccccc2Cl)o1)C(=O)c1oc2ccccc2c1C	nt	7	nt	nt	2	-2
COc1ccc(C2=CC(c3c(C)nn(-c4ccccc4)c3Cl)n3nnnc3N2)cc1OC (stereo not given)	86*	5	nt	31	0	nt
CCCC(=O)Nc1nn(CC(C)C)c2nc3cc(C)ccc3cc12	nt	4	28*	nt	-1	-3
C#CCOCCOCCOCCNc1nc(N2CCN(C(=O)[C@H](Cc3ccc(O)cc3)n3cc([C@@H](N)C(C)CC)nn3)CC2)nc(N2CCN(C(=O)[C@H](CCCCN)n3cc([C@@H](N)CO)nn3)CC2)n1 (stereo not given in full)	3	-4	1	3	-1	nt
O=C(NO)c1ccc(OC(F)F)cc1	-2	73*	1	-2	6	-5
CN1c2ccc(Cl)cc2C(=O)NC1C1CC=CCC1 (stereo not given)	95*	1	30*	42	-1	44*
